Experimental findings from ChEMBL document CHEMBL3244072, “Synthesis and antiviral and enzymatic studies of certain 3-deazaguanines and their imidazolecarboxamide precursors” (J Med Chem, 1978) are described below.

Active and inactive are the calls of the source. The rule behind the calls is not given here.

For experiment [1], the system named is Escherichia coli. Nature of the experiment: Antimicrobial activity against Escherichia coli at 0.0025 to 0.125 umol/mL by broth microdilution method. The experiment is classed as functional, organism-based. In outline: (§1)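 Broth dilution in defined medium against clinical isolates of each organism.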
On the technique in general: In broth dilution the organism is exposed to a series of concentrations in liquid medium.

For the next experiment, the system named is Candida albicans. Nature of the experiment: Antimicrobial activity against Candida albicans at 0.4 umol/mL by broth microdilution method. Format: functional, organism-based. In outline: as §1
The next experiment has as its system Epidermophyton floccosum. Put plainly: Antimicrobial activity against Epidermophyton floccosum at 0.4 umol/mL by broth microdilution method. Format: functional, organism-based. In short, it runs like this:
as §1

Another experiment relates to Microsporum canis. Put plainly: Antimicrobial activity against Microsporum canis at 0.4 umol/mL by broth microdilution method. Format: functional, organism-based. In short, it runs like this: as §1
The subject of a further experiment is Pseudomonas aeruginosa. Put plainly: Antimicrobial activity against Pseudomonas aeruginosa at 0.4 umol/mL by broth microdilution method. Format: functional, organism-based. In outline:
as §1

The next experiment has as its system Staphylococcus aureus. Nature of the experiment: Antimicrobial activity against Staphylococcus aureus at 0.4 umol/mL by broth microdilution method. The experiment is classed as functional, organism-based. In short, it runs like this:
as §1

Experiment [2] deals with Trichophyton mentagrophytes. Nature of the experiment: Antimicrobial activity against Trichophyton mentagrophytes at 0.4 umol/mL by broth microdilution method. Format: functional, organism-based. In short, it runs like this: as §1
For experiment [3], the system named is KB. Nature of the experiment: Antiviral activity against Adenovirus type 3 infected in human KB cells assessed as inhibition of virus-induced cytopathic effect after 72 hrs relative to control. Format: functional, cell-based. Particulars: Human adenovirus 3. In outline:
(§2)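 Cell monolayers (18-24 h) infected with 320 CCID50 of virus; compound added within 15 min at half-log dilutions from 1000 to 1 μg/mL. After 72 h at 37 °C, CPE and cytotoxicity scored microscopically (0-4). Virus rating = sum of (control CPE − treated CPE) over drug levels, halved at any level showing toxicity.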

The subject of another experiment is Human alphaherpesvirus 1. Nature of the experiment: Antiviral activity against HSV1 infected in human KB cells assessed as inhibition of virus-induced cytopathic effect after 72 hrs relative to control. Format: functional, organism-based. In outline: as §2
The next experiment deals with Human alphaherpesvirus 2. Put plainly: Antiviral activity against HSV2 infected in human KB cells assessed as inhibition of virus-induced cytopathic effect after 72 hrs relative to control. The experiment is classed as functional, organism-based. In outline: as §2
For orientation: Protection from cytopathic effect is a common read-out in antiviral testing.

The test system of the next experiment is Vaccinia virus. Nature of the experiment: Antiviral activity against Vaccinia virus infected in human KB cells assessed as inhibition of virus-induced cytopathic effect after 72 hrs relative to control. The experiment is classed as functional, organism-based. Conditions: Orthopoxvirus vaccinia. In short, it runs like this:
as §2

Another experiment relates to Human respirovirus 3. Put plainly: Antiviral activity against Parainfluenza virus 3 infected in human KB cells assessed as inhibition of virus-induced cytopathic effect after 72 hrs relative to control. The experiment is classed as functional, organism-based. In short, it runs like this: as §2
Experiment [4] concerns KB. Nature of the experiment: Antiviral activity against Rhinovirus type 13 infected in human KB cells assessed as inhibition of virus-induced cytopathic effect after 72 hrs relative to control. Particulars: Human rhinovirus A13. Format: functional, cell-based. In outline: as §2
Experiment [5] concerns Ehrlich. Put plainly: Inhibition of adenine nucleotide biosynthesis in mouse EAC assessed as [14C]hypoxanthine incorporation at 1 mM after 60 mins by TLC analysis. The experiment is classed as functional. Particulars: 1 h. In outline:
(§3)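 Ehrlich ascites tumor cells (about 6 × 10^6 cells/mL) preincubated 20 min at 37 °C with or without 1 mM compound. [14C]hypoxanthine (55 μCi/μmol) then added to 0.1 mM final for 60 min. Label in adenine or guanine nucleotides of the acid-soluble fraction measured by TLC; inhibition calculated against untreated cells.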

Experiment [6] concerns Ehrlich. Put plainly: Inhibition of guanine nucleotide biosynthesis in mouse EAC assessed as [14C]hypoxanthine incorporation at 1 mM after 60 mins by TLC analysis. Format: functional. Particulars: 1 h. In outline:
as §3

For the next experiment, the system named is Influenza B virus. Put plainly: Antiviral activity against Influenza B virus Lee infected in Swiss-Webster mouse assessed as host mean survival days at 12.5 mg/kg, po qd for 9 days. The experiment is classed as functional, B/Lee/1940.
Experiment [7] deals with Escherichia coli. Put plainly: Inhibition of Escherichia coli IMP dehydrogenase assessed as ratio of compound concentration for 50% inhibition of enzyme activity to 1.7 to 3 x 10^-5 M of substrate concentration. In short, it runs like this:
(§4)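 Enzymes partially purified from Escherichia coli B. Substrate at 1.7-3.0 × 10^-5 M. Value is the ratio of inhibitor concentration giving 50% inhibition to substrate concentration.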

For experiment [8], the system named is Escherichia coli. Put plainly: Inhibition of Escherichia coli adenylosuccinate synthetase assessed as ratio of compound concentration for 50% inhibition of enzyme activity to 1.7 to 3 x 10^-5 M of substrate concentration. In outline: as §4

The term inhibition denotes the change of the read-out against control, counted positive when it falls.

For the compound `Nc1cc2ncn([C@@H]3O[C@H](CO)[C@@H](O)[C@H]3O)c2c(=O)[nH]1`, in the experiment on Escherichia coli [1], the result was Active.

As for `CC(=O)OC[C@H]1O[C@@H](n2cnc(C(N)=O)c2CC#N)[C@H](OC(C)=O)[C@@H]1OC(C)=O`, the result (in the experiment with Candida albicans; in the experiment with Epidermophyton floccosum; in the experiment with Microsporum canis; in the experiment on Pseudomonas aeruginosa; in the experiment with Staphylococcus aureus; in [2]) was inactive.

On to `COC(=O)c1ncn([C@@H]2O[C@H](C)[C@@H](OC(C)=O)[C@H]2OC(C)=O)c1CC#N`, for which the result (with Candida albicans; with Epidermophyton floccosum; in the experiment with Microsporum canis; with Pseudomonas aeruginosa; in the experiment on Staphylococcus aureus; in experiment [2]) was inactive.

Take `NC(=O)c1ncn([C@@H]2O[C@H](CO)[C@@H](O)[C@H]2O)n1` [RIBAVIRIN]: the outcome in the experiment with KB [3], in the experiment on Human alphaherpesvirus 1, in the experiment on Human alphaherpesvirus 2, in the experiment with Vaccinia virus, in the experiment on Human respirovirus 3 and in the experiment on KB [4] was Active. Further, the inhibition at 1000 µM in the experiment with Ehrlich [5] is 14%; in the experiment with Ehrlich [6], 65%.

Take `CN(C)/C=N/c1cc2c(ncn2[C@@H]2O[C@H](CO)[C@@H](O)[C@H]2O)c(=O)[nH]1`: the result (with Candida albicans; in the experiment with Epidermophyton floccosum; in the experiment with Microsporum canis; with Pseudomonas aeruginosa; in the experiment on Staphylococcus aureus; in experiment [2]) was inactive.

For `CC(=O)Nc1cc2c(ncn2[C@@H]2O[C@H](COC(C)=O)[C@@H](OC(C)=O)[C@H]2OC(C)=O)c(=O)[nH]1`, the result (in the experiment with Candida albicans; with Epidermophyton floccosum; in the experiment on Microsporum canis; in the experiment with Pseudomonas aeruginosa; with Staphylococcus aureus; in experiment [2]) was inactive.

Take `C1=COCCC1`: the result (in the experiment on Candida albicans; in the experiment with Epidermophyton floccosum; in the experiment on Microsporum canis; with Pseudomonas aeruginosa; in the experiment on Staphylococcus aureus; in experiment [2]) was inactive.

On to `C[C@H]1O[C@@H](n2cnc3c(=O)[nH]c(N)cc32)[C@H](O)[C@@H]1O`, for which, in the experiment with Human alphaherpesvirus 1, the outcome was Active. The result in the experiment with Human respirovirus 3, in the experiment with KB [4], in the experiment with Candida albicans, in the experiment with Epidermophyton floccosum, with Microsporum canis and in the experiment on Pseudomonas aeruginosa was inactive. For the same compound, the outcome (with Staphylococcus aureus; in [2]) was inactive.

For the compound `CC(=O)Nc1cc2[nH]cnc2c(=O)[nH]1`, the outcome (in the experiment with Candida albicans; with Epidermophyton floccosum; in the experiment with Microsporum canis; in the experiment with Pseudomonas aeruginosa; in the experiment with Staphylococcus aureus; in [2]) was inactive.

Turning to `Nc1cc2ncn(C3CCCCO3)c2c(=O)[nH]1` (stereo not drawn), the outcome in the experiment with Human alphaherpesvirus 1 and in the experiment on KB [4] was Active. The result in the experiment on Human respirovirus 3, in the experiment with Candida albicans, in the experiment with Epidermophyton floccosum, in the experiment with Microsporum canis, in the experiment on Pseudomonas aeruginosa and in the experiment on Staphylococcus aureus was inactive. Moreover, the result in experiment [2] was inactive.

In the case of `N#CCc1c(C(N)=O)ncn1C1CCCCO1` (stereo not drawn), the outcome (in the experiment with Candida albicans; in the experiment on Epidermophyton floccosum; with Microsporum canis; with Pseudomonas aeruginosa; with Staphylococcus aureus; in experiment [2]) was inactive.

Regarding `COC(=O)c1ncn(C2CCCCO2)c1CC#N` (stereo not drawn), the Time with Influenza B virus is over 0.3 days. Further, the result (with Candida albicans; in the experiment with Epidermophyton floccosum; with Microsporum canis; with Pseudomonas aeruginosa; in the experiment on Staphylococcus aureus; in experiment [2]) was inactive.

`CC(=O)O[C@@H]1O[C@H](C)[C@@H](OC(C)=O)[C@H]1OC(C)=O`: the outcome (in the experiment on Candida albicans; in the experiment with Epidermophyton floccosum; in the experiment on Microsporum canis; in the experiment on Pseudomonas aeruginosa; in the experiment on Staphylococcus aureus; in experiment [2]) was inactive.

On to `Nc1cc2c(ncn2[C@@H]2O[C@H](COP(=O)(O)O)[C@@H](O)[C@H]2O)c(=O)[nH]1`, for which the outcome with KB [3], in the experiment with Human alphaherpesvirus 1, in the experiment on Human alphaherpesvirus 2, in the experiment on Vaccinia virus, in the experiment with Human respirovirus 3 and in the experiment with KB [4] was Active. In addition, the inhibition at 1000 µM was 18% in the experiment with Ehrlich [5] and 68% in the experiment with Ehrlich [6]. The Ratio is 0.068 in the experiment on Escherichia coli [7] and 20 in the experiment on Escherichia coli [8]. Further, the outcome (in the experiment on Candida albicans; in the experiment with Epidermophyton floccosum; in the experiment on Microsporum canis; with Pseudomonas aeruginosa; in the experiment with Staphylococcus aureus; in experiment [2]) was inactive.

Regarding `C[C@H]1O[C@@H](n2cnc(C(N)=O)c2CC#N)[C@H](O)[C@@H]1O`, the result (in the experiment on Candida albicans; in the experiment on Epidermophyton floccosum; in the experiment on Microsporum canis; with Pseudomonas aeruginosa; in the experiment with Staphylococcus aureus; in [2]) was inactive.

As for `COC(=O)c1c(CC#N)ncn1C1CCCCO1` (stereo not drawn), the result (in the experiment on Candida albicans; in the experiment with Epidermophyton floccosum; with Microsporum canis; with Pseudomonas aeruginosa; with Staphylococcus aureus; in experiment [2]) was inactive.

As to `C[C@H]1O[C@@H](n2cnc3cc(N)[nH]c(=O)c32)[C@H](O)[C@@H]1O`, the result (with Candida albicans; with Epidermophyton floccosum; in the experiment with Microsporum canis; with Pseudomonas aeruginosa; in the experiment with Staphylococcus aureus; in experiment [2]) was inactive.

Regarding `COC(=O)c1c(CC#N)ncn1[C@@H]1O[C@H](C)[C@@H](OC(C)=O)[C@H]1OC(C)=O`, the result (with Candida albicans; with Epidermophyton floccosum; in the experiment with Microsporum canis; in the experiment with Pseudomonas aeruginosa; in the experiment with Staphylococcus aureus; in experiment [2]) was inactive.

Turning to `Nc1cc2c(ncn2C2CCCCO2)c(=O)[nH]1` (stereo not drawn), the result (in the experiment on Candida albicans; in the experiment on Epidermophyton floccosum; in the experiment with Microsporum canis; with Pseudomonas aeruginosa; in the experiment with Staphylococcus aureus; in experiment [2]) was inactive.
